Measured values reported in ChEMBL document CHEMBL4152236, “Substituted 1,5-naphthyridine derivatives as novel antileishmanial agents. Synthesis and biological evaluation” (Eur J Med Chem, 2018).
Activity calls are given as the source filed them. No cut-off for these calls is given here.

Assays:
[1] = Inhibition of Leishmania donovani Top1B expressed in Top1B deficient Saccharomyces cerevisiae EKY3 assessed as decrease in relaxation of supercoiled pSK DNA preincubated for 15 mins followed by DNA addition and measured after 1 to 16 mins by agarose gel electrophoresis
Outline: (§1)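 Recombinant LTopIB or hTopIB from TopIB-deficient yeast EKY3 (galactose-induced), purified on phosphocellulose then phenyl-Sepharose. Enzyme (1 unit) preincubated with compound for 15 min at 37 °C. Then 0.5 μg supercoiled pSK DNA added in 10 mM Tris-HCl pH 7.5, 5 mM MgCl₂, 0.1 mM EDTA, 50 mM KCl, BSA. Incubated at 37 °C, stopped with 1% SDS. Agarose gel; relaxed and supercoiled bands quantified.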

[2] = tested on: Leishmania infantum; experiment: Leishmanicidal activity against promastigote stage of iRFP expressing Leishmania infantum BCN150 assessed as decrease in parasite viability; type: functional, organism-based
Outline: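 Promastigotes grown in M199 with 10% heat-inactivated FCS, seeded at 10^6 cells/mL. Compounds given as three-fold DMSO stock dilutions, final DMSO ≤0.1%. Viability read as infrared fluorescence (ex 684, em 708 nm). IC50 is the 50% emission reduction versus DMSO control, from nonlinear fits. Triplicate wells.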

[3] = Selectivity index, ratio of CC50 for BALB/c mouse splenocytes to IC50 for amastigote stage of iRFP expressing Leishmania infantum BCN150 infected in BALB/c mouse splenocytes; type: toxicity, cell-based; details: read-out: Ratio CC50/IC50
Outline: (§2)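 Female BALB/c mice infected intravenously with metacyclic L. infantum-iRFP promastigotes. After 5 weeks, spleens collagenase-digested (2 mg/mL, 20 min, 37 °C); splenocytes plated in RPMI with 20% FCS. Compounds added at 10 to 0.07 μM for 72 h. Infrared emission read at 708 nm; IC50 is the 50% reduction versus DMSO control. SI = CC50 in uninfected splenocytes / amastigote IC50.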

[4] = target: T1, DNA topoisomerase 1 (Homo sapiens, UniProt P11387); experiment: Inhibition of human Top1B expressed in Top1B deficient Saccharomyces cerevisiae EKY3 assessed as decrease in relaxation of supercoiled pSK DNA preincubated for 15 mins followed by DNA addition and measured after 1 to 16 mins by agarose gel electrophoresis; outline: as §1
T1 sequence (P11387 whole entry): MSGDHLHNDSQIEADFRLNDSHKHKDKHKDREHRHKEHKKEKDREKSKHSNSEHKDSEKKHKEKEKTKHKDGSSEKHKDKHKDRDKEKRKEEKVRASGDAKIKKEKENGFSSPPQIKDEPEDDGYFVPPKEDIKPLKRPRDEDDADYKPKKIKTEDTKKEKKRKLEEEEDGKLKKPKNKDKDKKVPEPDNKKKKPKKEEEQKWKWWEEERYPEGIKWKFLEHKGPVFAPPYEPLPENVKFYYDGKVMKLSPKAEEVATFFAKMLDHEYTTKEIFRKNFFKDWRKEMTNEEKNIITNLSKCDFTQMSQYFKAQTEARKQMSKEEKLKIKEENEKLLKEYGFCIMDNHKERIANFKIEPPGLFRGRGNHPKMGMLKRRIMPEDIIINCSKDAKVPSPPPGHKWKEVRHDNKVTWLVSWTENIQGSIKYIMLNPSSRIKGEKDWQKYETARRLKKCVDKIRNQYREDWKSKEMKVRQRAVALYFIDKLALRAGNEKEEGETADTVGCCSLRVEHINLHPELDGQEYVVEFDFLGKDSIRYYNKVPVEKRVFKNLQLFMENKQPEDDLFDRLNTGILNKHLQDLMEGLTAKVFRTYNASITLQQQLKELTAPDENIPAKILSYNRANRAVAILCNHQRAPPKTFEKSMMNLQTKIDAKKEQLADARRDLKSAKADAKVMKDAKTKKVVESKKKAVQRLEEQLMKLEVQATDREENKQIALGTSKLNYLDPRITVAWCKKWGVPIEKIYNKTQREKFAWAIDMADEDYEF

[5] = Cytotoxicity against BALB/c mouse splenocytes assessed as decrease in […] viability after 72 hrs by Alamar blue assay; type: cell-based, Splenocyte
Outline: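 Uninfected BALB/c mouse splenocytes, obtained and cultured as for the explants (RPMI, 20% FCS), exposed to compounds at 100 to 0.8 μM for 72 h at 37 °C. Viability read by Alamar Blue. CC50 taken from dose-response curves. Mean ± sd of at least three experiments in triplicate.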

[6] = tested on: Leishmania infantum; experiment: Leishmanicidal activity against amastigote stage of iRFP expressing Leishmania infantum BCN150 infected in BALB/c mouse splenocytes assessed as decrease in parasite viability after 72 hrs; type: functional, organism-based; details: BCN150, 72 h; outline: as §2
[7] = tested on: Leishmania donovani; experiment: Inhibition of Leishmania donovani Top1B expressed in Top1B deficient Saccharomyces cerevisiae EKY3 assessed as decrease in relaxation of supercoiled pSK DNA at 100 uM at 37 degC preincubated for 15 mins followed by DNA addition and measured after 1 to 16 mins by agarose gel electrophoresis; outline: as §1

CC[C@@]1(O)C(=O)OCc2c1cc1n(c2=O)Cc2cc3ccccc3nc2-1 [CAMPTOTHECIN]
IC50 ([1]; read-out: IC50): 75.7 µM

FC(F)(F)c1ccc(-c2cc(-c3ccc(C(F)(F)F)cc3)c3ncccc3n2)cc1
IC50 [2]: > 100 µM
selectivity ratio [3]: 18.8
IC50 ([4]; read-out: IC50): 50.9 µM
CC50 at 72 h [5]: 178 µM
IC50 [6]: 9.47 µM

COc1ccc(-c2cc(-c3ccc(F)cc3)nc3cccnc23)cc1
IC50 [2]: 97.2 µM
selectivity ratio [3]: 31.8
IC50 [1]: Not Active
IC50 [4]: Not Active
CC50 at 72 h [5]: 24.2 µM
IC50 [6]: 0.76 µM

COc1ccc(-c2cc(-c3ccc([N+](=O)[O-])cc3)nc3cccnc23)cc1
IC50 [2]: 20.7 µM
selectivity ratio [3]: 187
IC50 [1]: Not Active
IC50 [4]: Not Active
CC50 at 72 h [5]: 109 µM
IC50 [6]: 0.58 µM

Fc1ccc(-c2cc(-c3ccccc3)c3ncccc3n2)cc1
IC50 [2]: > 100 µM
selectivity ratio [3]: 16.7
IC50 ([1]; read-out: IC50): 81.9 µM
IC50 ([4]; read-out: IC50): 72.8 µM
CC50 at 72 h [5]: 124 µM
IC50 [6]: 7.41 µM

Fc1ccc(-c2cc(-c3ccccc3)c3ncccc3n2)cc1F
IC50 [2]: > 100 µM
selectivity ratio [3]: 7.7
IC50 ([1]; read-out: IC50): 76.6 µM
IC50 ([4]; read-out: IC50): 73.1 µM
CC50 at 72 h [5]: 21.7 µM
IC50 [6]: 2.82 µM

Fc1ccc(-c2cc(-c3ccsc3)c3ncccc3n2)cc1
IC50 [2]: 67 µM
selectivity ratio [3]: 4.1
IC50 ([1]; read-out: IC50): 49.3 µM
IC50 ([4]; read-out: IC50): 43.8 µM
CC50 at 72 h [5]: 32.5 µM
IC50 [6]: 7.93 µM

Fc1ccc(-c2cc(-c3ccc(-c4ccccc4)cc3)c3ncccc3n2)cc1
IC50 [2]: 45.2 µM
selectivity ratio [3]: 30.2
IC50 ([1]; read-out: IC50): 58.1 µM
IC50 ([4]; read-out: IC50): 83.3 µM
CC50 at 72 h [5]: 153 µM
IC50 [6]: 5.04 µM

O=[N+]([O-])c1cccc(-c2cc(-c3ccccc3)c3ncccc3n2)c1
IC50 [2]: 79.2 µM
selectivity ratio [3]: 143
IC50 [4]: Not Active
CC50 at 72 h [5]: 146 µM
IC50 [6]: 1.02 µM

COc1cccc(-c2cc(-c3ccccc3)c3ncccc3n2)c1
IC50 [2]: > 100 µM
selectivity ratio [3]: 272
IC50 ([4]; read-out: IC50): 82 µM
CC50 at 72 h [5]: 157 µM
IC50 [6]: 0.58 µM

FC(F)(F)c1ccc(-c2cc(-c3ccsc3)c3ncccc3n2)cc1
IC50 [2]: > 100 µM
selectivity ratio [3]: 49.4
IC50 ([1]; read-out: IC50): 62.8 µM
IC50 ([4]; read-out: IC50): 82.1 µM
CC50 at 72 h [5]: 181 µM
IC50 [6]: 3.67 µM

C[C@@H]1[C@H](O)[C@@H](C)/C=C/C=C/C=C/C=C/C=C/C=C/C=C/[C@H](O[C@@H]2O[C@H](C)[C@@H](O)[C@H](N)[C@@H]2O)C[C@@H]2O[C@](O)(C[C@@H](O)C[C@@H](O)[C@H](O)CC[C@@H](O)C[C@@H](O)CC(=O)O[C@H]1C)C[C@H](O)[C@H]2C(=O)O [AMPHOTERICIN B]
selectivity ratio [3]: > 62.5
CC50 at 72 h [5]: > 20 µM

Cc1c(-c2ccc(C(F)(F)F)cc2)nc2cccnc2c1-c1ccccc1
IC50 [2]: > 100 µM
selectivity ratio [3]: 53.2
IC50 ([1]; read-out: IC50): 75.7 µM
IC50 ([4]; read-out: IC50): 70.6 µM
CC50 at 72 h [5]: 126 µM
IC50 [6]: 2.37 µM

COc1ccc(-c2cc(-c3cccc([N+](=O)[O-])c3)nc3cccnc23)cc1
IC50 [2]: 45.2 µM
selectivity ratio [3]: 35.1
IC50 [1]: Not Active
IC50 [4]: Not Active
CC50 at 72 h [5]: 133 µM
IC50 [6]: 3.79 µM

COc1ccc(-c2cc(-c3ccc(C(F)(F)F)cc3)nc3cccnc23)cc1
IC50 [2]: > 100 µM
selectivity ratio [3]: 67.1
IC50 [4]: Not Active
CC50 at 72 h [5]: 152 µM
IC50 [6]: 2.26 µM

O=[N+]([O-])c1cccc(-c2cc(-c3ccc(-c4ccccc4)cc3)c3ncccc3n2)c1
IC50 [2]: 15.1 µM
selectivity ratio [3]: 104
IC50 ([1]; read-out: IC50): 78.7 µM
IC50 ([4]; read-out: IC50): 67.5 µM
CC50 at 72 h [5]: 30.1 µM
IC50 [6]: 0.29 µM

FC(F)(F)c1ccc(-c2cc(-c3ccccc3)c3ncccc3n2)cc1
IC50 [2]: 37.3 µM
selectivity ratio [3]: 140
IC50 ([1]; read-out: IC50): 69.5 µM
IC50 ([4]; read-out: IC50): 72.7 µM
CC50 at 72 h [5]: 65.7 µM
IC50 [6]: 0.47 µM

c1ccc(-c2cc(-c3ccccc3)c3ncccc3n2)cc1
IC50 [2]: 27.2 µM
inhibition [7]: Active
selectivity ratio [3]: 6.5
IC50 ([4]; read-out: IC50): 11.2 µM
CC50 at 72 h [5]: 54.8 µM
IC50 [6]: 8.42 µM
